Source: ChEMBL document CHEMBL1123101, “Pseudosymmetry and bioisosterism in biaryl pyridyl competitive histamine H2-receptor antagonists” (J Med Chem, 1985)
Activity calls are given as the source filed them. The calls are words filed in the database; no cut-off is given here.

Legend:
[1] = Partition coefficient (logP); assay type: physicochemical; conditions: octanol/water
[2] = target: Histamine H2 receptor (Cavia porcellus) (UniProt P47747); assay: Dissociation constant of H2 receptor antagonist activity against guinea pig atrium; assay type: functional, tissue-based; conditions: Cardiac atrium
Sequence of Histamine H2 receptor (Cavia porcellus) (P47747 whole entry): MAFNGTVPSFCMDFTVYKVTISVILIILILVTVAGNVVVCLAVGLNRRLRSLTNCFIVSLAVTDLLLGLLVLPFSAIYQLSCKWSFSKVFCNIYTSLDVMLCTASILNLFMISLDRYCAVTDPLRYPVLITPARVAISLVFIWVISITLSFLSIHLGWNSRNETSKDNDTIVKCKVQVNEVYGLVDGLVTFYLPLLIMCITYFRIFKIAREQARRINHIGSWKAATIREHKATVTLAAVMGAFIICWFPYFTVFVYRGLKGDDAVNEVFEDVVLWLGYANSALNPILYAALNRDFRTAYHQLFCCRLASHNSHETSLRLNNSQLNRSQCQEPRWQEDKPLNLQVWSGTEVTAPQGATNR

Canis familiaris [3] = assay: Antisecretory dose in mg/kg required for 50% inhibition in dogs by intravenous administration; assay type: functional, Canis lupus familiaris
Outline: (§1)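 Pentagastrin-stimulated Heidenhain pouch dogs were dosed iv, and acid output was titrated from 30-min collections. Percent inhibition compares the lowest post-dose output with the pre-dose mean. The dose giving 50% inhibition came from linear regression of log dose on percent inhibition in n dogs.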

Canis familiaris [4] = assay: Maximum percent inhibition of acid output in pentagastrin-stimulated Heidenhain pouch dog at dose(mg/kg) administered intravenously; assay type: functional, Canis lupus familiaris
Outline: (§2)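 Fasted unanesthetized Heidenhain pouch dogs, with acid output stimulated to near maximum by continuous pentagastrin infusion into a leg vein. Gastric juice was collected every 30 min, ten collections per dog. Acid was titrated to pH 7.4 with 0.1 N NaOH. Compound or vehicle was given iv 90 min after the infusion started. Percent inhibition compares the lowest post-dose acid output with the mean output just before dosing. Single experiments.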

Canis familiaris [5] = species on record: Canis familiaris; assay: Effective dose for acid output in pentagastrin-stimulated Heidenhain pouch dog; assay type: functional, Canis lupus familiaris; outline: as §1
Canis familiaris [6] = assay: Maximum percent inhibition of acid output in pentagastrin-stimulated Heidenhain pouch dog following 1 mg/kg i.v. administration.; assay type: functional; conditions: Canis lupus familiaris, route intravenous; outline: as §2
Canis familiaris [7] = assay: Maximum percent inhibition of acid output in pentagastrin-stimulated Heidenhain pouch dog following 10 mg/kg i.v. administration.; assay type: functional; conditions: Canis lupus familiaris, route intravenous; outline: as §2
Canis familiaris [8] = assay: Maximum percent inhibition of acid output in pentagastrin-stimulated Heidenhain pouch dog at dose (5 mg/kg) administered intravenously; assay type: functional; conditions: Canis lupus familiaris, iv; outline: as §2
Canis familiaris [9] = assay: Maximum percent inhibition of acid output in pentagastrin-stimulated Heidenhain pouch dog at dose (0.5 mg/kg) administered intravenously; assay type: functional; conditions: Canis lupus familiaris, iv; outline: as §2
Canis familiaris [10] = assay: Maximum percent inhibition of acid output in pentagastrin-stimulated Heidenhain pouch dog at dose (9 mg/kg) administered intravenously; assay type: functional; conditions: Canis lupus familiaris, iv; outline: as §2
Canis familiaris [11] = assay: Maximum percent inhibition of acid output in pentagastrin-stimulated Heidenhain pouch dog at dose (25 mg/kg) administered intravenously; assay type: functional; conditions: Canis lupus familiaris, iv; outline: as §2
[12] = target: Histamine H2 receptor (Cavia porcellus) (UniProt P47747); assay: Dissociation constant of H2 receptor antagonist activity against guinea pig atrium;NA means not active; assay type: functional, tissue-based; conditions: Cardiac atrium
Outline: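 Right atria from guinea pigs killed by a blow to the head, hung isometrically in oxygenated (95% O2/5% CO2) Krebs–Henseleit buffer at pH 7.4 and 32 ± 2 °C, and stabilized about 1 h. Histamine dose–response curves were run before and after antagonist at set final concentrations, with 3- or 30-min drug equilibration. DR is the ratio of half-maximal histamine concentrations. KB = B/(DR − 1). Schild slope is log(DR − 1) vs log B.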

Canis familiaris [13] = assay: Maximum percent inhibition of acid output in pentagastrin-stimulated Heidenhain pouch dog at dose (8 mg/kg) administered intravenously; assay type: functional; conditions: Canis lupus familiaris, iv; outline: as §2
Canis familiaris [14] = assay: Maximum percent inhibition of acid output in pentagastrin-stimulated Heidenhain pouch dog at dose (23 mg/kg) administered intravenously; assay type: functional; conditions: Canis lupus familiaris, iv; outline: as §2

logP [1]	KB [2]	SMILES	-Log I50 (Canis familiaris [3])	inhibition in vivo at 1 mg/kg (Canis familiaris [6])	inhibition in vivo at 10 mg/kg (Canis familiaris [7])	other results
4.07	–	CCCCCCCCCCNc1cc(-c2n[nH]c(N)n2)ccn1	-1.7	–	–	Kb [2]: 4.78 µM; Inhibition (Canis familiaris [4]): 14%
0.11	2.2 µM	Nc1cc(-c2n[nH]c(N)n2)ccn1	-0.306	–	–	ED50 (Canis familiaris [5]): 2.35 mg/kg
2.85	0.3 µM	Nc1n[nH]c(-c2ccnc(NCc3ccc(Cl)cc3)c2)n1	-0.428	21%	–	–
0.94	3.5 µM	COCCNc1cc(-c2n[nH]c(N)n2)ccn1	-0.88	11%	50%	–
3.08	0.11 µM	Cc1ccc(CNc2cc(-c3n[nH]c(N)n3)ccn2)cc1C	-0.718	–	–	inhibition in vivo at 5 mg/kg (Canis familiaris [8]): 49%
–	3.6 µM	CC(C)Nc1cc(-c2n[nH]c(N)n2)ccn1	–	–	–	inhibition in vivo at 5 mg/kg (Canis familiaris [8]): 52%
–	4.6 µM	Cc1cc(-c2c[nH]c(C)n2)ccn1	–	–	24%	–
–	4.7 µM	CCNc1cc(-c2n[nH]c(NCC)n2)ccn1	–	38%	–	inhibition in vivo at 0.5 mg/kg (Canis familiaris [9]): 21%
2.15	0.67 µM	CCCCNc1cc(-c2n[nH]c(N)n2)ccn1	-0.5	29%	–	inhibition in vivo at 9 mg/kg (Canis familiaris [10]): 69%
2.69	0.13 µM	Cc1ccc(CNc2cc(-c3n[nH]c(N)n3)ccn2)cc1	-1.03	–	–	inhibition in vivo at 5 mg/kg (Canis familiaris [8]): 33%
2.15	0.71 µM	Nc1n[nH]c(-c2ccnc(NCc3ccccc3)c2)n1	-0.568	21%	72%	–
1.61	0.77 µM	CCCNc1cc(-c2n[nH]c(N)n2)ccn1	-0.379	33%	–	inhibition in vivo at 5 mg/kg (Canis familiaris [8]): 64%
–	1.4 µM	CCNc1cc(-c2c[nH]c(C)n2)ccn1	–	–	55%	–
–	13 µM	Cc1cc(-c2n[nH]c(N)n2)ccn1	–	26%	–	inhibition in vivo at 5 mg/kg (Canis familiaris [8]): 60%
2.63	1.9 µM	Nc1n[nH]c(-c2ccnc(NCCc3ccccc3)c2)n1	-1	–	50%	–
1.13	0.23 µM	CCNc1cc(-c2n[nH]c(N)n2)ccn1	-0.028	–	–	ED50 (Canis familiaris [5]): 0.87 mg/kg
–	3.2 µM	CN(C)c1cc(-c2n[nH]c(N)n2)ccn1	–	48%	–	inhibition in vivo at 5 mg/kg (Canis familiaris [8]): 80%
3.05	–	Nc1n[nH]c(-c2ccnc(NCCCc3ccccc3)c2)n1	–	–	30%	–
–	1.3 µM	CCNc1cc(-c2n[nH]c(NC)n2)ccn1	–	35%	72%	–
–	–	Cc1nc(-c2ccncc2)c[nH]1	–	–	–	inhibition in vivo at 25 mg/kg (Canis familiaris [11]): 56%
–	5 µM	CCNc1cc(-c2nc[nH]n2)ccn1	–	–	29%	–

logP [1]	KB [2]	SMILES	-Log I50 (Canis familiaris [3])	inhibition in vivo at 1 mg/kg (Canis familiaris [6])	inhibition in vivo at 10 mg/kg (Canis familiaris [7])	other results
–	–	CCN(C)c1cc(-c2n[nH]c(N)n2)ccn1	–	42%	–	–
–	–	Nc1n[nH]c(-c2ccnc(N3CCCC3)c2)n1	–	0%	–	–
0.24	2 µM	Nc1n[nH]c(-c2ccnc(NCCO)c2)n1	-1.31	–	34%	–
–	4 µM	CCCc1cc(-c2n[nH]c(N)n2)ccn1	–	–	–	inhibition in vivo at 5 mg/kg (Canis familiaris [8]): 0%
1.26	0.48 µM	C=CCNc1cc(-c2nc(N)n[nH]2)ccn1	-0.37	31%	–	–
–	–	Nc1n[nH]c(-c2ccnc(Nc3ccccc3)c2)n1	–	–	0%	–
–	–	CN/C(=N\CCSCc1nc[nH]c1C)NC#N [CIMETIDINE]	–	–	–	ED50 (Canis familiaris [5]): 1.02 mg/kg
–	23 µM	Cc1n[nH]c(-c2ccnc(CO)c2)n1	–	–	7%	–
3.3	0.27 µM	CCCCCCNc1cc(-c2n[nH]c(N)n2)ccn1	-1.2	–	40%	–
–	3.3 µM	CCNc1cc(-c2c[nH]c(N)n2)ccn1	–	22%	74%	–
–	–	CCNc1cc(-c2n[nH]c(Cc3ccccc3)n2)ccn1	–	–	19%	KB [12]: inactive
–	4.5 µM	CCNc1cc(-c2n[nH]c(CO)n2)ccn1	–	20%	53%	–
–	0.14 µM	CC(C)(C)c1ccc(CNc2cc(-c3n[nH]c(N)n3)ccn2)cc1	–	–	–	inhibition in vivo at 8 mg/kg (Canis familiaris [13]): 0%
–	1.3 µM	CCNc1cc(-c2n[nH]c(CC)n2)ccn1	–	–	–	inhibition in vivo at 5 mg/kg (Canis familiaris [8]): 17%
–	42 µM	Nc1n[nH]c(-c2ccncc2)n1	–	–	43%	inhibition in vivo at 23 mg/kg (Canis familiaris [14]): 73%
–	1.8 µM	CCc1cc(-c2n[nH]c(N)n2)ccn1	–	–	–	inhibition in vivo at 5 mg/kg (Canis familiaris [8]): 55%
–	0.59 µM	CCNc1cc(-c2c[nH]cn2)ccn1	–	–	27%	–
–	–	Cc1n[nH]c(-c2ccnc(Cc3ccccc3)c2)n1	–	–	31%	–
–	0.55 µM	CCNc1cc(-c2n[nH]c(C)n2)ccn1	–	35%	–	–
0.694	0.56 µM	CNc1cc(-c2n[nH]c(N)n2)ccn1	0	50%	–	–
–	11 µM	CCCc1n[nH]c(-c2ccnc(NCC)c2)n1	–	–	45%	–
